# Measurements pooled from the literature.
# Each line is one published result; the experiments were not run side by side.
# Target: Serine/threonine-protein kinase SIK2 (SIK2, Homo sapiens, UniProt Q9H0K1)
Structure (SMILES),assay,conditions,quantity,result
O=C1CCc2cc(Nc3cc(OC4CCOCC4)c([N+](=O)[O-])cc3Cl)ccc2N1,"cell-free assay, competition with immobilised ligand",1 µM,remaining binding,100%
FC(F)(F)Oc1cccc(-c2cnc3ccc(-c4ccncc4)nn23)c1,"enzyme activity, inhibitor, radiometric",1 µM,activity vs control,68%
COc1cc(Nc2c(C#N)cnc3cc(OCCCN4CCN(C)CC4)c(OC)cc23)c(Cl)cc1Cl,cell-free assay,0.5 µM,remaining signal,1.93%
COc1cc(/C=C/C(=O)CC(=O)/C=C/c2ccc(O)c(OC)c2)ccc1O,"enzyme activity, inhibitor",1 µM,activity vs control,83%
CNC(=O)Nc1ccc2c(c1)[C@@]1(CC2)OC(=O)N(CC(=O)N(Cc2ccc(F)cc2)[C@@H](C)C(F)(F)F)C1=O,"cell-free assay, competition with immobilised ligand",1 µM,remaining binding,88%
CCOc1cc(-c2nncn2C)ccc1Nc1ncc2cc(C)nc(NCC(C)(C)C)c2n1,"enzyme activity, inhibitor, FRET",1 µM,inhibition,< 15%
CC(=O)C1=C(C)N(c2cccc(C(F)(F)F)c2)C(=O)N[C@@H]1c1ccc(C#N)nc1,"cell-free assay, competition with immobilised ligand",1 µM,remaining binding,87.8%
O=C1NC(=O)c2cc(Nc3ccc(F)cc3)c(Nc3ccc(F)cc3)cc21,cell-free assay,0.5 µM,remaining signal,103%
Cc1sc(C(=O)NC2COC2)cc1-n1cc(NC(=O)Nc2c(F)cccc2Cl)cn1,"enzyme activity, inhibitor",10 µM,remaining activity,89.8%
COc1cc2ncnc(Nc3ccc(Oc4ccccc4)c(C)c3C)c2cc1OC,"enzyme activity, inhibitor",1 µM,inhibition,0%
COc1cc(-c2cc(-c3ccc(N4CCNCC4)cc3)cnc2N)cc(OC)c1OC,"enzyme activity, inhibitor",1 µM,inhibition,82%
O=C(Nc1cnn(-c2csc(C(=O)NC3COC3)c2)c1)Nc1c(F)cccc1Cl,"enzyme activity, inhibitor",5 µM,remaining activity,95.8%
CN([C@@H]1CCc2c(CC(=O)O)c3cc(S(C)(=O)=O)ccc3n2C1)S(=O)(=O)c1ccc(F)cc1,"cell-free assay, competition with immobilised ligand",1 µM,remaining binding,93%
CC(C)(C)c1nc(-c2cccc(NS(=O)(=O)c3c(F)cccc3F)c2F)c(-c2ccnc(N)n2)s1,"enzyme activity, inhibitor, radiometric",1 µM,remaining activity,98%
O=C(Nc1cccnn1)N1CCC(=Cc2cccc(Oc3ccc(C(F)(F)F)cn3)c2)CC1,"cell-free assay, competition with immobilised ligand",1 µM,remaining binding,100%
COc1cc(Nc2cnc(C#N)c(O[C@H](C)CN(C)C)n2)ncc1-c1cnn(C)c1,"enzyme activity, inhibitor, radiometric",1 µM,remaining activity,80%
Cc1cc(NC(=O)c2cccc(S(F)(F)(F)(F)F)c2)cc(-n2ccn3nc(-c4cccnc4)cc23)c1,"cell-free assay, competition with immobilised ligand",1 µM,remaining binding,100%
CCN(CC)CCNC(=O)c1c(C)[nH]c(/C=C2\C(=O)Nc3ccc(F)cc32)c1C,cell-free assay,0.5 µM,remaining signal,27.8%
